Experimental data taken from ChEMBL document CHEMBL4715736, “Identification of anticancer agents based on the thieno[2,3-b]pyridine and 1H-pyrazole molecular scaffolds” (2016).

Assays:
Type in all cases: functional
Conditions in all cases: read-out: Activity
[1] = tested on: HCT-15; experiment: Growth inhibition of human HCT-15 cells assessed as cell growth at 10 uM incubated for 48 hrs by sulforhodamine B assay relative to control
How it was run: (§1)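 Submitted to the NCI Developmental Therapeutics Program for the NCI60 human tumour cell line panel. First screen at a single 10 µM concentration. Read-out is growth relative to untreated control cells set at 100%.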

[2] = tested on: SK-MEL-2; experiment: Growth inhibition of human SK-MEL-2 cells assessed as cell growth at 10 uM incubated for 48 hrs by sulforhodamine B assay relative to control
How it was run: (§2)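 Run by the NCI Developmental Therapeutics Program as part of its 60-line human tumour panel. Each compound tested at a single 10 µM dose. Growth expressed as % relative to untreated control cells (100%).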

[3] = tested on: SW-620; experiment: Growth inhibition of human SW-620 cells assessed as cell growth at 10 uM incubated for 48 hrs by sulforhodamine B assay relative to control; how it was run: as §2
[4] = tested on: 786-0; experiment: Growth inhibition of human 786-0 cells assessed as cell growth at 10 uM incubated for 48 hrs by sulforhodamine B assay relative to control
How it was run: (§3)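 NCI Developmental Therapeutics Program NCI60 panel. Compounds that were active in the 10 µM one-dose screen went on to dose–response testing. Growth at each concentration is expressed relative to untreated control (100%). GI50 (concentration giving 50% of maximal inhibition of proliferation) and TGI (concentration giving total growth inhibition) were derived from the curves.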

[5] = tested on: SK-OV-3; experiment: Growth inhibition of human SK-OV-3 cells assessed as cell growth at 10 uM incubated for 48 hrs by sulforhodamine B assay relative to control; how it was run: as §2
[6] = tested on: MDA-MB-435; experiment: Growth inhibition of human MDA-MB-435 cells assessed as cell growth at 10 uM incubated for 48 hrs by sulforhodamine B assay relative to control; how it was run: as §1
[7] = tested on: HL-60(TB); experiment: Growth inhibition of human HL-60(TB) cells assessed as cell growth at 10 uM incubated for 48 hrs by sulforhodamine B assay relative to control
How it was run: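 Screened by the NCI Developmental Therapeutics Program on its panel of 60 human tumour cell lines. Compounds were first tested at a single 10 µM dose, and compounds active there went to dose-response curves. Growth is expressed relative to untreated control (100%). GI50 (50% of maximal proliferation inhibition) and TGI (total growth inhibition) were derived from the dose-response data.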

[8] = tested on: UO-31; experiment: Growth inhibition of human UO-31 cells assessed as cell growth at 10 uM incubated for 48 hrs by sulforhodamine B assay relative to control; how it was run: as §2
[9] = tested on: MDA-MB-231; experiment: Growth inhibition of human MDA-MB-231 cells assessed as cell growth at 10 uM incubated for 48 hrs by sulforhodamine B assay relative to control; how it was run: as §1
[10] = tested on: TK-10; experiment: Growth inhibition of human TK-10 cells assessed as cell growth at 10 uM incubated for 48 hrs by sulforhodamine B assay relative to control; how it was run: as §2
[11] = tested on: BT-549; experiment: Growth inhibition of human BT-549 cells assessed as cell growth at 10 uM incubated for 48 hrs by sulforhodamine B assay relative to control
How it was run: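 NCI Developmental Therapeutics Program NCI60 human tumour cell line panel, one-dose primary screen with every compound at 10 µM. Growth is expressed as % of untreated control cells (100%).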

[12] = tested on: MOLT-4; experiment: Growth inhibition of human MOLT-4 cells assessed as cell growth at 10 uM incubated for 48 hrs by sulforhodamine B assay relative to control; how it was run: as §1
[13] = tested on: NCI-H226; experiment: Growth inhibition of human NCI-H226 cells assessed as cell growth at 10 uM incubated for 48 hrs by sulforhodamine B assay relative to control; how it was run: as §1
[14] = tested on: Hs-578T; experiment: Growth inhibition of human Hs-578T cells assessed as cell growth at 10 uM incubated for 48 hrs by sulforhodamine B assay relative to control; how it was run: as §1
[15] = tested on: NCI/ADR-RES; experiment: Growth inhibition of human NCI/ADR-RES cells assessed as cell growth at 10 uM incubated for 48 hrs by sulforhodamine B assay relative to control; how it was run: as §1
[16] = tested on: SNB-75; experiment: Growth inhibition of human SNB-75 cells assessed as cell growth at 10 uM incubated for 48 hrs by sulforhodamine B assay relative to control; how it was run: as §2
[17] = tested on: PC-3; experiment: Growth inhibition of human PC-3 cells assessed as cell growth at 10 uM incubated for 48 hrs by sulforhodamine B assay relative to control; how it was run: as §2
[18] = tested on: NCI-H522; experiment: Growth inhibition of human NCI-H522 cells assessed as cell growth at 10 uM incubated for 48 hrs by sulforhodamine B assay relative to control; how it was run: as §1
[19] = tested on: A498; experiment: Growth inhibition of human A498 cells assessed as cell growth at 10 uM incubated for 48 hrs by sulforhodamine B assay relative to control; how it was run: as §3
[20] = tested on: SF-268; experiment: Growth inhibition of human SF-268 cells assessed as cell growth at 10 uM incubated for 48 hrs by sulforhodamine B assay relative to control; how it was run: as §2
[21] = tested on: SR; experiment: Growth inhibition of human SR cells assessed as cell growth at 10 uM incubated for 48 hrs by sulforhodamine B assay relative to control; how it was run: as §2
[22] = tested on: K562; experiment: Growth inhibition of human K562 cells assessed as cell growth at 10 uM incubated for 48 hrs by sulforhodamine B assay relative to control; how it was run: as §1
[23] = tested on: HT-29; experiment: Growth inhibition of human HT-29 cells assessed as cell growth at 10 uM incubated for 48 hrs by sulforhodamine B assay relative to control; how it was run: as §1
[24] = tested on: CAKI-1; experiment: Growth inhibition of human CAKI-1 cells assessed as cell growth at 10 uM incubated for 48 hrs by sulforhodamine B assay relative to control; how it was run: as §3

## Cc1cccc(NC(=O)c2sc3nc4c(cc3c2N)CN(Cc2ccccc2)CC4)c1
[1]
  growth at 10 µM: 97.5%
[2]
  growth at 10 µM: 129%
[3]
  growth at 10 µM: 96.8%
[4]
  growth at 10 µM: 91.5%
[5]
  growth at 10 µM: 105%
[6]
  growth at 10 µM: 94.5%
[7]
  growth at 10 µM: 108%
[8]
  growth at 10 µM: 98.4%
[9]
  growth at 10 µM: 113%
[10]
  growth at 10 µM: 114%
[11]
  growth at 10 µM: 79%
[12]
  growth at 10 µM: 103%
[13]
  growth at 10 µM: 100%
[14]
  growth at 10 µM: 94.6%
[15]
  growth at 10 µM: 101%
[16]
  growth at 10 µM: 101%
[17]
  growth at 10 µM: 98%
[18]
  growth at 10 µM: 114%
[19]
  growth at 10 µM: 85.1%
[20]
  growth at 10 µM: 103%
[21]
  growth at 10 µM: 95%
[22]
  growth at 10 µM: 109%
[23]
  growth at 10 µM: 100%

## CC(=O)c1cccc(NC(=O)c2sc3nc4c(cc3c2N)C(=O)CCC4)c1
[1]
  growth at 10 µM: 93.7%
[2]
  growth at 10 µM: 103%
[3]
  growth at 10 µM: 98.4%
[4]
  growth at 10 µM: 97%
[5]
  growth at 10 µM: 102%
[6]
  growth at 10 µM: 66.8%
[7]
  growth at 10 µM: 102%
[8]
  growth at 10 µM: 99.7%
[9]
  growth at 10 µM: 100%
[10]
  growth at 10 µM: 89.3%
[11]
  growth at 10 µM: 93.7%
[12]
  growth at 10 µM: 107%
[13]
  growth at 10 µM: 102%
[14]
  growth at 10 µM: 106%
[15]
  growth at 10 µM: 107%
[16]
  growth at 10 µM: 94.2%
[17]
  growth at 10 µM: 96.3%
[18]
  growth at 10 µM: 87.1%
[19]
  growth at 10 µM: 86.9%
[20]
  growth at 10 µM: 110%
[21]
  growth at 10 µM: 91.1%
[22]
  growth at 10 µM: 79.8%
[23]
  growth at 10 µM: 96.9%

## COc1ccc(S(=O)(=O)n2ccc(-c3ccc4c(c3)CCC(C)(C)O4)n2)cc1
[1]
  growth at 10 µM: 97.6%
[2]
  growth at 10 µM: 84.4%
[3]
  growth at 10 µM: 90.3%
[4]
  growth at 10 µM: 67.6%
[5]
  growth at 10 µM: 90.4%
[6]
  growth at 10 µM: 74.3%
[7]
  growth at 10 µM: 60%
[8]
  growth at 10 µM: 78.1%
[9]
  growth at 10 µM: 87.7%
[10]
  growth at 10 µM: 68.2%
[11]
  growth at 10 µM: 65.5%
[12]
  growth at 10 µM: 65.9%
[13]
  growth at 10 µM: 71.4%
[14]
  growth at 10 µM: 97.8%
[24]
  growth at 10 µM: 63.3%
[15]
  growth at 10 µM: 57.3%
[16]
  growth at 10 µM: 84%
[17]
  growth at 10 µM: 78%
[18]
  growth at 10 µM: 55.6%
[19]
  growth at 10 µM: 89.1%
[20]
  growth at 10 µM: 94.7%
[22]
  growth at 10 µM: 55.6%
[23]
  growth at 10 µM: 84.5%

## Cc1ccc(S(=O)(=O)n2ccc(-c3ccc(OCCCF)cc3)n2)cc1
[1]
  growth at 10 µM: 93.5%
[2]
  growth at 10 µM: 87.2%
[3]
  growth at 10 µM: 103%
[4]
  growth at 10 µM: 89.6%
[5]
  growth at 10 µM: 107%
[6]
  growth at 10 µM: 91.3%
[7]
  growth at 10 µM: 107%
[8]
  growth at 10 µM: 66.4%
[9]
  growth at 10 µM: 93.9%
[10]
  growth at 10 µM: 62.8%
[11]
  growth at 10 µM: 99.9%
[12]
  growth at 10 µM: 73.2%
[13]
  growth at 10 µM: 77.6%
[14]
  growth at 10 µM: 109%
[24]
  growth at 10 µM: 63.8%
[15]
  growth at 10 µM: 77.1%
[16]
  growth at 10 µM: 78.3%
[17]
  growth at 10 µM: 73.5%
[18]
  growth at 10 µM: 69.5%
[19]
  growth at 10 µM: 77%
[20]
  growth at 10 µM: 103%
[21]
  growth at 10 µM: 67.4%
[22]
  growth at 10 µM: 55.4%
[23]
  growth at 10 µM: 86.4%
